According to ChEMBL document CHEMBL4689842, “EUbOPEN Chemogenomics Library wave 1” (2021):

Assays:
HEK-293T = experiment: Multiplex assay against HEK293T; assay type: toxicity, cell-based; settings: human;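 on Population Tubulin-Different-Phenotype (%): share of the cells with healthy nuclei that show this phenotype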
How it was run: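 Values for tubulin, mitochondrial-mass and membrane-permeability phenotypes are per cents of cells with healthy nuclei. These cells were identified by CellPathfinder machine-learning gating of live cells that had been stained at seeding with Hoechst33342, BioTracker Green Microtubule Cytoskeleton Dye, MitoTracker Red and Annexin V Alexa Fluor 680 and imaged on a CQ1 microscope at 37°C and 5% CO2 after compound addition. The gating first set Hoechst high-intensity objects apart from normal cells, then split normal cells into healthy, pyknosed or fragmented nuclei, and pyknosed cells into mitotic or apoptotic.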

Fibroblast = experiment: Incucyte cell viability with human fibroblast; assay type: toxicity, cell-based; settings: 10 µM, compound concentration 10 uM; further: filed as whole numbers so only -1 and 0 and 1 occur
[1] = 12 h, 1 µM, compound concentration 1 uM, replicate 1
[2] = 12 h, 1 µM, compound concentration 1 uM, replicate 2
[3] = 12 h, 10 µM, compound concentration 10 uM, replicate 1
[4] = 12 h, 10 µM, compound concentration 10 uM, replicate 2
[5] = 24 h, 1 µM, compound concentration 1 uM, replicate 1
[6] = 24 h, 1 µM, compound concentration 1 uM, replicate 2
[7] = 24 h, 10 µM, compound concentration 10 uM, replicate 1
[8] = 24 h, 10 µM, compound concentration 10 uM, replicate 2
[9] = 48 h, 1 µM, compound concentration 1 uM, replicate 1
[10] = 48 h, 1 µM, compound concentration 1 uM, replicate 2
[11] = 48 h, 10 µM, compound concentration 10 uM, replicate 1
[12] = 48 h, 10 µM, compound concentration 10 uM, replicate 2

SMILES: CC(C)N1CCC(C)(C)c2cc(C#Cc3ccc(C(=O)O)cc3)ccc21
- Population Apoptotic (%) (HEK-293T; [1]): 60%
- Population Fragmented Nuclei (%) (HEK-293T; [1]): 13%
- Population Healthy Nuclei (%) (HEK-293T; [1]): 45%
- Population Hoechst High Intensity Objects (%) (HEK-293T; [1]): 17%
- Population Membrane Permeable-Phenotype (%) (HEK-293T; [1]): 2%
- Population Mitochondria Different-Phenotype (%) (HEK-293T; [1]): 74%
- Population Mitotic Cells (%) (HEK-293T; [1]): 40%
- Population Normal (%) (HEK-293T; [1]): 82%
- Population Pyknosed Nuclei (%) (HEK-293T; [1]): 41%
- Population Tubulin-Different-Phenotype (%) (HEK-293T; [1]): 43%
- Total Cell Count (HEK-293T; [1]): 278
- Population Apoptotic (%) (HEK-293T; [2]): 18%
- Population Fragmented Nuclei (%) (HEK-293T; [2]): 4%
- Population Healthy Nuclei (%) (HEK-293T; [2]): 54%
- Population Hoechst High Intensity Objects (%) (HEK-293T; [2]): 8%
- Population Membrane Permeable-Phenotype (%) (HEK-293T; [2]): 8%
- Population Mitochondria Different-Phenotype (%) (HEK-293T; [2]): 12%
- Population Mitotic Cells (%) (HEK-293T; [2]): 81%
- Population Normal (%) (HEK-293T; [2]): 91%
- Population Tubulin-Different-Phenotype (%) (HEK-293T; [2]): 6%
- Total Cell Count (HEK-293T; [2]): 156
- Population Apoptotic (%) (HEK-293T; [3]): 52%
- Population Fragmented Nuclei (%) (HEK-293T; [3]): 51%
- Population Healthy Nuclei (%) (HEK-293T; [3]): 40%
- Population Hoechst High Intensity Objects (%) (HEK-293T; [3]): 64%
- Population Membrane Permeable-Phenotype (%) (HEK-293T; [3]): 5%
- Population Mitochondria Different-Phenotype (%) (HEK-293T; [3]): 66%
- Population Mitotic Cells (%) (HEK-293T; [3]): 47%
- Population Normal (%) (HEK-293T; [3]): 35%
- Population Pyknosed Nuclei (%) (HEK-293T; [3]): 8%
- Population Tubulin-Different-Phenotype (%) (HEK-293T; [3]): 23%
- Total Cell Count (HEK-293T; [3]): 563
- Population Apoptotic (%) (HEK-293T; [4]): 16%
- Population Fragmented Nuclei (%) (HEK-293T; [4]): 32%
- Population Healthy Nuclei (%) (HEK-293T; [4]): 61%
- Population Hoechst High Intensity Objects (%) (HEK-293T; [4]): 44%
- Population Membrane Permeable-Phenotype (%) (HEK-293T; [4]): 4%
- Population Mitochondria Different-Phenotype (%) (HEK-293T; [4]): 12%
- Population Mitotic Cells (%) (HEK-293T; [4]): 83%
- Population Normal (%) (HEK-293T; [4]): 55%
- Population Pyknosed Nuclei (%) (HEK-293T; [4]): 5%
- Population Tubulin-Different-Phenotype (%) (HEK-293T; [4]): 5%
- Total Cell Count (HEK-293T; [4]): 405
- Population Apoptotic (%) (HEK-293T; [5]): 58%
- Population Fragmented Nuclei (%) (HEK-293T; [5]): 13%
- Population Healthy Nuclei (%) (HEK-293T; [5]): 45%
- Population Hoechst High Intensity Objects (%) (HEK-293T; [5]): 19%
- Population Membrane Permeable-Phenotype (%) (HEK-293T; [5]): 6%
- Population Mitochondria Different-Phenotype (%) (HEK-293T; [5]): 52%
- Population Mitotic Cells (%) (HEK-293T; [5]): 41%
- Population Normal (%) (HEK-293T; [5]): 80%
- Population Pyknosed Nuclei (%) (HEK-293T; [5]): 41%
- Population Tubulin-Different-Phenotype (%) (HEK-293T; [5]): 49%
- Total Cell Count (HEK-293T; [5]): 315
- Population Apoptotic (%) (HEK-293T; [6]): 14%
- Population Fragmented Nuclei (%) (HEK-293T; [6]): 4%
- Population Healthy Nuclei (%) (HEK-293T; [6]): 59%
- Population Hoechst High Intensity Objects (%) (HEK-293T; [6]): 4%
- Population Membrane Permeable-Phenotype (%) (HEK-293T; [6]): 7%
- Population Mitochondria Different-Phenotype (%) (HEK-293T; [6]): 4%
- Population Mitotic Cells (%) (HEK-293T; [6]): 85%
- Population Normal (%) (HEK-293T; [6]): 95%
- Population Pyknosed Nuclei (%) (HEK-293T; [6]): 35%
- Population Tubulin-Different-Phenotype (%) (HEK-293T; [6]): 10%
- Total Cell Count (HEK-293T; [6]): 168
- Population Apoptotic (%) (HEK-293T; [7]): 37%
- Population Fragmented Nuclei (%) (HEK-293T; [7]): 56%
- Population Healthy Nuclei (%) (HEK-293T; [7]): 40%
- Population Hoechst High Intensity Objects (%) (HEK-293T; [7]): 62%
- Population Membrane Permeable-Phenotype (%) (HEK-293T; [7]): 6%
- Population Mitochondria Different-Phenotype (%) (HEK-293T; [7]): 37%
- Population Mitotic Cells (%) (HEK-293T; [7]): 62%
- Population Normal (%) (HEK-293T; [7]): 37%
- Population Pyknosed Nuclei (%) (HEK-293T; [7]): 4%
- Population Tubulin-Different-Phenotype (%) (HEK-293T; [7]): 21%
- Total Cell Count (HEK-293T; [7]): 530
- Population Apoptotic (%) (HEK-293T; [8]): 0%
- Population Fragmented Nuclei (%) (HEK-293T; [8]): 29%
- Population Healthy Nuclei (%) (HEK-293T; [8]): 67%
- Population Hoechst High Intensity Objects (%) (HEK-293T; [8]): 46%
- Population Membrane Permeable-Phenotype (%) (HEK-293T; [8]): 3%
- Population Mitochondria Different-Phenotype (%) (HEK-293T; [8]): 6%
- Population Mitotic Cells (%) (HEK-293T; [8]): 100%
- Population Normal (%) (HEK-293T; [8]): 53%
- Population Pyknosed Nuclei (%) (HEK-293T; [8]): 3%
- Population Tubulin-Different-Phenotype (%) (HEK-293T; [8]): 9%
- Total Cell Count (HEK-293T; [8]): 448
- Population Apoptotic (%) (HEK-293T; [9]): 43%
- Population Fragmented Nuclei (%) (HEK-293T; [9]): 15%
- Population Healthy Nuclei (%) (HEK-293T; [9]): 56%
- Population Hoechst High Intensity Objects (%) (HEK-293T; [9]): 17%
- Population Membrane Permeable-Phenotype (%) (HEK-293T; [9]): 6%
- Population Mitochondria Different-Phenotype (%) (HEK-293T; [9]): 29%
- Population Mitotic Cells (%) (HEK-293T; [9]): 56%
- Population Normal (%) (HEK-293T; [9]): 82%
- Population Pyknosed Nuclei (%) (HEK-293T; [9]): 28%
- Population Tubulin-Different-Phenotype (%) (HEK-293T; [9]): 27%
- Total Cell Count (HEK-293T; [9]): 389
- Population Apoptotic (%) (HEK-293T; [10]): 11%
- Population Fragmented Nuclei (%) (HEK-293T; [10]): 9%
- Population Healthy Nuclei (%) (HEK-293T; [10]): 80%
- Population Hoechst High Intensity Objects (%) (HEK-293T; [10]): 2%
- Population Membrane Permeable-Phenotype (%) (HEK-293T; [10]): 5%
- Population Mitochondria Different-Phenotype (%) (HEK-293T; [10]): 2%
- Population Mitotic Cells (%) (HEK-293T; [10]): 88%
- Population Normal (%) (HEK-293T; [10]): 97%
- Population Pyknosed Nuclei (%) (HEK-293T; [10]): 10%
- Population Tubulin-Different-Phenotype (%) (HEK-293T; [10]): 9%
- Total Cell Count (HEK-293T; [10]): 358
- Population Apoptotic (%) (HEK-293T; [11]): 37%
- Population Fragmented Nuclei (%) (HEK-293T; [11]): 57%
- Population Healthy Nuclei (%) (HEK-293T; [11]): 38%
- Population Hoechst High Intensity Objects (%) (HEK-293T; [11]): 66%
- Population Membrane Permeable-Phenotype (%) (HEK-293T; [11]): 7%
- Population Mitochondria Different-Phenotype (%) (HEK-293T; [11]): 12%
- Population Mitotic Cells (%) (HEK-293T; [11]): 62%
- Population Normal (%) (HEK-293T; [11]): 33%
- Population Pyknosed Nuclei (%) (HEK-293T; [11]): 3%
- Population Tubulin-Different-Phenotype (%) (HEK-293T; [11]): 3%
- Total Cell Count (HEK-293T; [11]): 624
- Population Apoptotic (%) (HEK-293T; [12]): 0%
- Population Fragmented Nuclei (%) (HEK-293T; [12]): 23%
- Population Healthy Nuclei (%) (HEK-293T; [12]): 73%
- Population Hoechst High Intensity Objects (%) (HEK-293T; [12]): 52%
- Population Membrane Permeable-Phenotype (%) (HEK-293T; [12]): 4%
- Population Mitochondria Different-Phenotype (%) (HEK-293T; [12]): 1%
- Population Mitotic Cells (%) (HEK-293T; [12]): 100%
- Population Normal (%) (HEK-293T; [12]): 47%
- Population Pyknosed Nuclei (%) (HEK-293T; [12]): 2%
- Population Tubulin-Different-Phenotype (%) (HEK-293T; [12]): 5%
- Total Cell Count (HEK-293T; [12]): 571
- Growth Rate (Fibroblast; 0 h, replicate number 1, timepoint 0 hours): 0
- Growth Rate (Fibroblast; 6 h, replicate number 2, timepoint 6 hours): 0
- Growth Rate (Fibroblast; 12 h, replicate number 1, timepoint 12 hours): 0
- Growth Rate (Fibroblast; 12 h, replicate number 2, timepoint 12 hours): 1
- Growth Rate (Fibroblast; 18 h, replicate number 1, timepoint 18 hours): 0
- Growth Rate (Fibroblast; 24 h, replicate number 1, timepoint 24 hours): 0
